According to publication PMC6466550 (ACS Medicinal Chemistry Letters, 2019):

System: FOPFlash reporter
Test: Wnt reporter assay, FOPFlash negative control
Type: cell-based
Details: 293T cells, 50 mM LiCl, 24 h, luciferase
Outline: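 293T cells transfected with the FOPFlash plasmid, whose TCF/LEF binding sites are mutated. This plasmid served as a negative control for the TOPFlash reporter, which carries eight TCF/LEF binding-site repeats. Wnt signalling was activated with the GSK3beta inhibitor LiCl. Cells were exposed to increasing concentrations of test compound, and reporter activity was then measured.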

Structure (SMILES): CCOC(=O)c1ccc(NS(=O)(=O)c2ccc(Br)cc2)cc1 [Compound 17]
- Effect on activity of FOP reporter: failed to prevent
